High-throughput results deposited in PubChem by PCMD.
Sampled rows, rich in hits. Any-hit rate of the full collection: about 1%.
Yeast tox = Inhibitors of S. cerevisiae growth, toxicity | AID 685 | growth inhibition, % at 25 µM (by protocol) | S. cerevisiae wild-type growth, A595 turbidity, 16 h | 30,000 compounds, 0.3% hits;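 active = mutant and wild-type yeast strains alike exhibit over 30% growth inhibition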;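 also: 0% = untreated cell controls and 100% = YPD media blanks without cells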
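system = S. cerevisiae wild-type or eIF2Bepsilon-R284H mutant strain | buffer or medium = YPD medium | dosing = one dose, 25 µM compound, 0.2% DMSO | schedule = 16 h at 30 °C | measured by = A595 turbidity | evaluation = growth inhibition (%) versus cell controls and blanks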
eIF2B yeast act = modulators of yeast eIF2B activity. inhibition, % at 25 µM (by protocol). S. cerevisiae eIF2B-epsilon R284H, GCN4-lacZ luminescence. 27,000 compounds, 0.91% hits. AID 688;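 active = mutant luminescence inhibited past about 50% while wild type luminescence and mutant growth stay under set limits, limit read from the data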
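Assay system: yeast eIF2B-epsilon R284H mutant carrying GCN4–beta-galactosidase fusion / Buffer or medium: YPD / Incubation: 16 h growth with compound at 30 °C, 90 min Beta-Glo step / Detection: Beta-Glo luminescence after Z-buffer lysis, growth by 595 nm absorbance / Read-out: % inhibition of reporter signal and growth versus controls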
Starred values were filed as active, the others as inactive; x = no result given.

SMILES	Yeast tox	eIF2B yeast act
FC(F)(F)c1cccc(N2CCN(CC3CC=CCC3)CC2)c1 (configuration not stated)	20.7	22.9
Cc1ccc(C(=O)CSc2nnnn2C(C)C)c(C)c1	13.9	30.8
O=S(=O)(NCCc1ccccc1F)c1cccc(S(=O)(=O)N2CCOCC2)c1	-5.5	-23.6
COc1ccc(NC(=O)CSc2nnc(Cc3cccn3C)n2-c2ccc(C)cc2)cc1OC	-0.9	12.5
CCNC(=O)CC1C(=O)N(c2ccccc2)C(=O)N1CCc1ccc(OC)cc1 (configuration not stated)	5.1	14.4
Cc1cc(Cl)ccc1N=c1ssnc1Cl	78.9*	1.9
N/C(Cc1ccc(Cl)cc1)=N\OC(=O)c1ccccc1	71.2*	-0.3
COc1cc(OC)c(S(=O)(=O)N2CCCCC2)cc1S(=O)(=O)N1CCCCC1	-11.3	-18.3
CCOC(=O)C1CCCN(c2nc(C)nc3c2oc2ccccc23)C1 (configuration not stated)	-0.6	12.4
C=CCNc1nnc(SC2CC(=O)N(c3ccc(OCCC)cc3)C2=O)s1 (configuration not stated)	60.0*	1.8
COc1ccc(S(=O)(=O)Nc2ccc(C)cc2)cc1OC	-9.1	26.5
COc1cc(OC)c(-c2nn3c(-c4ccncc4)nnc3s2)cc1OC	-27.0	-0.5
CCOC(=O)C1=C(c2ccccc2)N(C)C(=O)NC1c1ccc(O)c(OC)c1 (configuration not stated)	-6.9	50.2*
CCOc1ccc(-c2[nH]ncc2Oc2cccc(OC)c2)c(O)c1	6.3	-0.7
COc1ccc(Oc2c(-c3ccc(O)cc3O)n[nH]c2C)cc1	5.7	-1.3
CCOc1ccc(-c2[nH]ncc2Oc2ccccc2OC)c(O)c1	32.5	8.2
COc1ccc(C2NC(=O)NC(C)=C2C(C)=O)cc1 (configuration not stated)	12.6	51.5*
C=CCn1c(=O)c2c(C)c(C)sc2n2c(Nc3ccccc3)nnc12	-31.3	39.9
CC(=O)NCCCc1c[nH]c2ccc(Cl)cc12	-0.6	36.4
COc1ccc(NS(=O)(=O)c2ccc3c(c2)Cc2ccccc2-3)cn1	-6.6	12.4
C=CCOc1ccc(C2NC(=O)NC(C)=C2C(=O)OC)cc1 (configuration not stated)	9.1	11.2
O=C(O)C1CC=CCC1C(=O)Nc1ccc2c(c1)OCCO2 (configuration not stated)	9.7	14.3
CCOC(=O)c1[nH]cc(-c2ccccc2)c1N1CCOCC1	17.7	18.9
CC(=O)/C(C(=N)N1CCN(c2cccc(Cl)c2)CC1)=C(\C)O	x	60.8*
Cc1cccc(-c2nnc(NC(=O)c3ccc(Cl)cc3)o2)c1	57.2*	17.2
SMILES	Yeast tox	eIF2B yeast act
CC(C)N(Cc1nnc(-c2ccccc2Cl)o1)C(=O)c1cccc(C#N)c1	-23.4	4.0
NC(=O)CSC1=Nc2ccccc2C2=NC(CC(=O)NCc3cccs3)C(=O)N12 (configuration not stated)	9.7	52.0*
COc1cc(OC)cc(C(C)=O)c1	40.5	2.9
Cc1cc(C)cc(NS(=O)(=O)c2ccc3[nH]c(=O)[nH]c3c2)c1	-0.2	52.0*
COc1ccc(CCN2C(=S)NC3CC2(C)Oc2ccc([N+](=O)[O-])cc23)cc1OC (configuration not stated)	33.5	x
Cc1cccc(N2C(=O)C3C4C=CC(C4)C3C2=O)c1 (configuration not stated)	-6.0	57.1*
CCOc1cc(C2NC(=O)N(C)C(C)=C2C(=O)OC)cc(Br)c1O (configuration not stated)	10.6	30.3
CCCCn1nnnc1SCC(=O)Nc1ccc(N(C)C)cc1	15.5	14.6
Cc1ccnc(NS(=O)(=O)c2ccc(NC(=O)C34CC5CC(CC(C5)C3)C4)cc2)n1	3.1	x
CC(Oc1cc(-c2ccccc2)cc2ccccc12)C(=O)N1CCOCC1 (configuration not stated)	17.0	-5.8
COc1ccccc1CC(=O)N1CCN(c2cccc(C(F)(F)F)c2)CC1	-14.1	50.2*
C=CCn1c(SCC(=O)Nc2sccc2C(N)=O)nc2ccccc2c1=O	-11.6	19.3
CCOC(=O)C1=C(c2ccccc2)N=C2SCC(=O)N2C1c1ccc(OC)c(OC)c1 (configuration not stated)	6.2	13.3
COc1ccc(N/N=C(/N=Nc2nc(C)cc(=O)[nH]2)c2ccccc2)cc1	-26.9	13.0
COc1ccc(NC(=O)COC(=O)c2cnccn2)cc1Cl	22.1	-1.6
C=CCn1c(N)cc(=O)nc1SCC(=O)Nc1ccccc1	-10.9	57.8*
Cc1ccc(C(=O)Nc2nnc(C3CCCCC3)s2)o1	10.0	x
CCc1c(C)c(C#N)c2nc3ccccc3n2c1NCc1ccco1	22.3	x
COc1ccc(NC(=O)C2CSC3c4ccccc4C(=O)N23)cc1 (configuration not stated)	1.2	10.6
COc1ccc(C(=O)OC(COc2ccccc2)Cn2ccnc2)cc1 (configuration not stated)	68.3*	75.9
COc1ccccc1/C=N/n1c(C)nnc1-n1nc(C)cc1C	7.3	16.9
CCOC(=O)CSC1=C(C#N)C(c2ccccc2Cl)C(C(=O)OC)C(=O)N1 (configuration not stated)	24.5	-15.2
c1ccc(C2=Nc3ccccc3SC2c2nc3ccccc3[nH]2)cc1 (configuration not stated)	12.1	x
C=CCc1c(C)c(C#N)c2nc3ccccc3n2c1NCCN(C)C	95.5*	94.7
CCOC(=O)C1CCCN(C(=O)c2cc3c(C)nc4ccccc4c3o2)C1 (configuration not stated)	-26.9	65.0*
SMILES	Yeast tox	eIF2B yeast act
CCCOc1ccc(N2C(=O)CC(NCc3ccncc3)C2=O)cc1 (configuration not stated)	-2.8	-0.1
N/C(Cc1ccc([N+](=O)[O-])cc1)=N\OC(=O)c1ccc([N+](=O)[O-])cc1	5.4	15.8
CC1=CCC2(CO)COC(c3ccccc3O)C1C2 (configuration not stated)	11.6	9.7
COc1ccccc1CC(=O)N1CCCC1	-6.9	x
Cc1cc(=O)[nH]c(N=N/C(=N/Nc2ccc(O)cc2)c2ccccc2)n1	-0.7	50.3*
COc1ccc(C(=O)Nn2c(C)nnc2-n2nc(C)cc2C)cc1OC	-0.4	55.6*
O=C(c1ccc2c(c1)OCO2)N1CCN(c2ccc(F)cc2)CC1	3.9	5.0
Cc1cc(C(=O)Nc2nnc(C3CCCCC3)s2)no1	-1.1	51.3*
CCOC(=O)C1=C(NC(=O)c2ccc(Br)o2)Nc2ccccc2N=C1	0.6	42.4
O=C(Nc1nc2ccc(Cl)cc2s1)C1CCCO1 (configuration not stated)	30.0*	x
CCCCOC(=O)Nc1ccccc1C(N)=O	10.0	-4.3
Cc1ccc(SCc2cc(=O)[nH]c(N3CCN(Cc4ccc5c(c4)OCO5)CC3)n2)cc1	-16.8	60.4*
Cc1nnc2sc(-c3ccncc3)nn12	4.7	64.0*
CCOC(=O)C(C)CC(C)C(=O)N1CCOCCOCCN(C(=O)C(C)CC(C)C(=O)OCC)CCOCC1 (configuration not stated)	21.4	8.6
Cc1ccc(C)c(/C(O)=C2\C(=O)C(=O)N(CCCn3ccnc3)C2c2cccnc2)c1 (configuration not stated)	4.3	22.3
COc1ccccc1-c1nnc(SCC(=O)c2ccc(C3CCCCC3)cc2)n1Cc1ccco1	11.4	-33.3
